High-throughput results from PubChem.
STAT1 activator: STAT1 signaling activators, primary screen, cell-based, HTS, luciferase reporter; activation (% of control), % at 5.5 µM; NIH 3T3 STAT1-luciferase reporter, IFN-gamma, luminescence; 100% = IFN-gamma alone, no compound; actives 2.6% (n = 200,000);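 active = activation above the screen-wide mean activation plus 3 SD, cut at about 130% in these data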;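 also: raw ratio to IFN-gamma control signal so 100% means no change and 0% no light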
APP 5'UTR act: activators of APP 5'UTR luciferase reporter, primary screen, SH-SY5Y cells; SH-SY5Y APP 5'UTR luciferase reporter, luminescence; zero percent = DMSO vehicle wells; AID 1276, 2008; actives 1% (n = 190,000); activation, % at 2 µM;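 active = activation above a set limit, based on mean plus 3 SD of controls, cut at about 140% in these data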
STAT1 inh: STAT1 signaling inhibitors, primary screen, cell-based, HTS, luciferase reporter; NIH 3T3 STAT1-luciferase reporter, IFN-gamma, luminescence; AID 920, 2007; inhibition, % at 5.5 µM; actives 0.35% (n = 200,000);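 active = inhibition above a set limit, the mean inhibition across all tested compounds plus 3 SD, cut at about 34% in these data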;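 also: 0% = IFN-gamma with DMSO and 100% = IFN-gamma with 300 µM nifuroxazide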
STAT3 inh: IL-6 driven STAT3 reporter inhibitors, primary screen, U3A cells, luciferase, luminescence, MLSCN library; inhibition, % at 5.5 µM; AID 862, 2007; IL-6 STAT3-luciferase reporter; host cell line lacks STAT1; actives 0.89% (n = 190,000);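 active = inhibition above the mean inhibition across all screened compounds plus 3 SD, cut at about 44% in these data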;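 also: 0% = DMSO only wells and 100% = 100 µM nifuroxazide control wells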
STAT3 act: IL-6 driven STAT3 reporter potentiators, primary screen, U3A cells, luciferase, luminescence, MLSCN library | activation (% of control), % at 5.6 µM | IL-6 STAT3-luciferase reporter; 100% = signal with IL-6 EC80 alone | AID 871, 2007 | actives 0.91% (n = 190,000);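 active = activation above the screen-wide mean of compound activation plus 3 SD, cut at about 130% in these data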;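 also: 0% = background luminescence of wells with medium and substrate only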
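Detection: reporter luminescence signal / Assay system: STAT1-lacking human U3A cells, STAT3 luciferase reporter / Incubation: compound pre-incubation 1 h before IL-6, then 6 h stimulation at 37 °C / Control set: IL-6-only high control / Read-out: % activation relative to IL-6 control / Probe or stimulus: Interleukin-6, 33 ng/mL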
NF-kB neuron act: activators of NF-kB expression in neurons, primary screen, cell-based, HTS; human neuronal cells, NF-kB reporter expression; stronger effect = higher value; fold change at 12.5 µM; actives 1.6% (n = 190,000); AID 1239, 2008; in the data active = fold change above about 3.3
STAT1 activ conf: STAT1 signaling activators, confirmation, cell-based, HTS, luciferase reporter. shares compounds with STAT1 activator. NIH 3T3 STAT1-luciferase reporter, IFN-gamma potentiation, luminescence; 100% = IFN-gamma EC80 alone, no compound. activation (% of control), % at 5.7 µM. actives 97% (n = 1,200). AID 1262, 2008;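 active = activation above a set limit carried over from the earlier primary STAT1 screen, cut at about 140% in these data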;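 also: simple ratio to median IFN-gamma plus DMSO wells so 0% means no light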
NFkB act: NF-kB reporter activators, TNF-alpha stimulated, counter-screen for STAT1 activator project, cell-based, HEK293T, luciferase luminescence; shares compounds with STAT1 activator; 100% = TNF-alpha with vehicle only; activation (% of control), % at 5.7 µM; actives 43% (n = 1,200); AID 1306, 2008;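 active = activation above the mean of solvent-only control wells plus 3 SD, set per campaign, cut at about 130% in these data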;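 also: TNF-alpha given at a submaximal dose yielding about 80% of full reporter signal; values are well signal over median control so 100% means no change and 0% no light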
STAT3 act 2: STAT3 reporter activation by STAT1 hits, confirmation, counter-screen for STAT1 activator project, U3A cells, luciferase, luminescence | shares compounds with STAT1 activator | actives 46% (n = 1,200) | IL-6; cells lack STAT1; 100 = IL-6 alone, no compound effect | activation (% of control), % at 5.7 µM;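 active = activation above the solvent-only control well mean plus 3 SD, set per plate batch, cut at about 110% in these data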;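 also: 0% = no luminescence and 100% = median IL-6 plus DMSO wells; higher means more STAT3 reporter activation so hits are non-selective activators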
Active calls of the source: *; x = no result shown. Only some compounds are listed: those with a hit (about 4.9% of all), similar ones and a draw of the others.

SMILES	STAT1 activator	APP 5'UTR act	STAT1 inh	STAT3 inh	STAT3 act	NF-kB neuron act	STAT1 activ conf	NFkB act	STAT3 act 2
Cc1ccc(/C=C2/CCc3c([nH]c4ccccc34)C2=O)cc1	161*	156*	-68	12	98	2.5	188*	141*	114*
CC(=O)N1CCN(c2ccc(Nc3ncnc4c3oc3ccccc34)cc2)CC1	97	x	3	41	71	0.45	x	x	x
Cc1cccc(/N=C/c2nc(-c3ccccc3Br)oc2O)n1	94	3	7	7	101	2.1	x	x	x
O=c1oc(Nc2cccc(Cl)c2)nc2ccccc12	157*	71	-65	8	103	2.4	177*	118	157*
O=C(Nc1ccc(N2CCCC2)c(Cl)c1)c1ccc([N+](=O)[O-])o1	159*	-78	-67	10	96	4.3*	98	133*	103
Cc1ccc(-c2noc(-c3cccs3)n2)cc1	154*	135*	-56	27	82	7.9*	220*	112	111*
O=C(Nc1nc2ccccc2s1)C1CCCO1 (centres undefined)	151*	49	-56	12	94	2.6	166*	122	108
O=C(/C=C/c1ccc(Br)cc1)N1CCN(c2cccc(C(F)(F)F)c2)CC1	97	7	3	-8	105	0.96	x	x	x
O=[N+]([O-])c1ccc2cn(-c3ccccc3)nc2c1	152*	141*	-52	-6	102	1.3	196*	135*	99
Cc1cc(C)cc(Nc2ncc3c(n2)CCCC3=O)c1	154*	163*	-58	31	75	2.9	185*	106	107
Cc1cc(N/N=C/c2c(O)ccc3ccccc23)nc(-c2ccccc2O)n1	98	-58	2	-12	108	0.45	x	x	x
Cc1cc(OCC(=O)Nc2ccc(CN3CCCCC3)cc2)ccc1Cl	101	5	-1	5	104	1.6	x	x	x
CCc1ccc(Nc2ncc3c(n2)CC(C)CC3=O)cc1 (centres undefined)	151*	173*	-58	17	91	3.5*	198*	128	107
Cc1ccc(CN2CCN(Cc3cnc(C)[nH]3)CC2CCO)cc1 (centres undefined)	98	10	3	5	97	1.2	x	x	x
O=C(NCCc1cccs1)c1ccc(Cl)c(Cl)c1	159*	63	-62	3	98	3.8*	164*	130	107
Cc1ncc([N+](=O)[O-])n1CC(=O)NC1CCCCCC1	107	14	-8	0	107	0.99	x	x	x
Brc1cc2c(cc1/C=N/Nc1nc(N3CCCCC3)nc(N3CCCCC3)n1)OCO2	103	1	-4	4	98	1.2	x	x	x
CCOc1cc(S(=O)(=O)NCc2cccs2)ccc1Cl	96	-2	4	7	98	1.2	x	x	x
COc1ccc(NC(=O)N/C=C/c2ccccc2)cc1	156*	113	-61	13	95	1.2	168*	142*	105
CN(C)/C=N/S(=O)(=O)c1ccc(Cl)cc1	99	-2	-1	-2	103	0.95	x	x	x
CC(=O)N[C@@H]1c2c(ccc3ccccc23)OC[C@@H]1COC(C)=O	95	7	5	12	91	1.1	x	x	x
C=C(C)CN(CC)C(=O)CCc1nnc(CCCc2ccccc2)o1	154*	85	-61	-11	114	2.4	172*	133	123*
N#CC1=C(N)Oc2n[nH]c(-c3cccnc3)c2C1c1ccc([N+](=O)[O-])o1 (centres undefined)	86	18	14	6	101	0.97	x	x	x
O=C(Nc1cccc([N+](=O)[O-])c1)c1cnccn1	99	14	1	1	97	1.2	x	x	x
COc1ccc(Cl)c2c1[nH]c1nc(SCc3ccccn3)nnc12	189*	157*	-100	-16	120	4.2*	175*	144*	124*
SMILES	STAT1 activator	APP 5'UTR act	STAT1 inh	STAT3 inh	STAT3 act	NF-kB neuron act	STAT1 activ conf	NFkB act	STAT3 act 2
Oc1[nH]c2ccccc2c1N=Nc1nc2ccccc2s1	155*	x	-60	-9	106	3.7*	208*	136*	131*
CC(=O)Nc1nonc1NC(C)=O	103	-4	-3	1	103	1.1	x	x	x
Cc1ccc(NC(=S)c2nc3ccccc3[nH]2)c(C)c1	169*	133	-77	13	87	3.2	191*	122	113*
O=C(O)c1ccc(-c2nc(-c3cccc(C(F)(F)F)c3)cs2)cc1	91	18	8	10	99	1.1	x	x	x
C/C(=N\Nc1ccccn1)c1ccc(C(C)C)cc1	122	17	-24	8	95	2.7	x	x	x
O=C(CCn1cccc1)NCc1ccc(Cl)cc1	99	11	1	-2	102	1.1	x	x	x
Cc1ccc(C(=O)NCC(=O)OCC(=O)c2ccc3c(c2)NC(=O)CO3)cc1C	102	0	-4	-11	110	1.3	x	x	x
Cc1[nH]n(-c2ccccc2)c(=O)c1C=NCc1ccco1	157*	50	-63	-1	102	3.8*	186*	133	118*
CN1CCN(c2ccc(-c3ccnn3C(=O)Nc3ccccc3)cc2)CC1	115	71	-19	12	97	1.9	x	x	x
Cc1ccc(-c2cc(C(=O)NCCN3CCOCC3)no2)cc1	100	22	0	6	98	1.1	x	x	x
Cc1ccc2c(c1)-c1nc3ccccc3cc1C2=NC1CCCCC1	172*	103	-80	-4	99	3.7*	201*	131	123*
